These results are taken from ChEMBL document CHEMBL1153963, “Phenanthrene-based tylophorine-1 (PBT-1) inhibits lung cancer cell growth through the Akt and NF-kappaB pathways” (J Med Chem, 2009).

Active and inactive are the calls of the source. The rule behind the calls is not given here.

The target in experiment [1] is RAC-alpha serine/threonine-protein kinase (Homo sapiens) (UniProt P31749). The experiment is described as follows: Inhibition of TNF-alpha-induced AKT activation in human CL1-0 cells by Western blot. Type of experiment: cell-based. The essentials:
(§1)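 CL1-0 (and A549) cells serum-starved overnight, pretreated at various concentrations, then TNF-α stimulated for 4 h; extracts immunoblotted for p-Akt, Akt, IKKα, p-IKKα/β; representative blot shown.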
(In western blotting, separated proteins are transferred to a membrane and probed.)

Experiment [2] in a line: Cell cycle arrest in human CL1-0 cells assessed as accumulation at G2/M phase after 2 hrs by flow cytometry. The format is functional, cell-based. The essentials: (§2)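 CL1-0 cells seeded at 2×10^5 per 60 mm dish, incubated 24 h, then exposed to various drug concentrations for 2, 6, 12, 16 or 24 h. Harvested cells fixed in cold 70% ethanol at 4 °C for 16 h, treated with RNase A (20 µg/mL, 37 °C, 30 min), stained with propidium iodide (50 µg/mL, 4 °C, 30 min), analysed at once by flow cytometry for phase distribution.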
For orientation: A flow cytometer gives signals particle by particle.

Experiment [3] has as its system CL1-0. The experiment is described as follows: Growth inhibition of human CL1-0 cells at >0.25 ug/mL. Type of experiment: functional, cell-based.
Experiment [4] is described as follows: Cell cycle arrest in human CL1-0 cells assessed as accumulation at S phase after 24 hrs by flow cytometry. Type of experiment: functional, cell-based. The procedure, abridged:
as §2

Experiment [5] can be described thus: Cell cycle arrest in human CL1-0 cells assessed as decrease in accumulation at G0/G1 phase by flow cytometry. The format is functional, cell-based. Conditions: TDE = time-dependent effect. The procedure, abridged: as §2
A short description of experiment [6]: Cell cycle arrest in human CL1-0 cells assessed as accumulation at G2/M phase after 16 hrs by flow cytometry. Type of experiment: functional, cell-based. The procedure, abridged:
as §2

The nature of experiment [7]: Cell cycle arrest in human CL1-0 cells assessed as accumulation at G0/G1 phase after 6 hrs by flow cytometry. The format is functional, cell-based. The essentials: as §2
The target in experiment [8] is T1, Inhibitor of nuclear factor kappa-B kinase subunit alpha (Homo sapiens) (UniProt O15111).
T1 sequence (whole entry): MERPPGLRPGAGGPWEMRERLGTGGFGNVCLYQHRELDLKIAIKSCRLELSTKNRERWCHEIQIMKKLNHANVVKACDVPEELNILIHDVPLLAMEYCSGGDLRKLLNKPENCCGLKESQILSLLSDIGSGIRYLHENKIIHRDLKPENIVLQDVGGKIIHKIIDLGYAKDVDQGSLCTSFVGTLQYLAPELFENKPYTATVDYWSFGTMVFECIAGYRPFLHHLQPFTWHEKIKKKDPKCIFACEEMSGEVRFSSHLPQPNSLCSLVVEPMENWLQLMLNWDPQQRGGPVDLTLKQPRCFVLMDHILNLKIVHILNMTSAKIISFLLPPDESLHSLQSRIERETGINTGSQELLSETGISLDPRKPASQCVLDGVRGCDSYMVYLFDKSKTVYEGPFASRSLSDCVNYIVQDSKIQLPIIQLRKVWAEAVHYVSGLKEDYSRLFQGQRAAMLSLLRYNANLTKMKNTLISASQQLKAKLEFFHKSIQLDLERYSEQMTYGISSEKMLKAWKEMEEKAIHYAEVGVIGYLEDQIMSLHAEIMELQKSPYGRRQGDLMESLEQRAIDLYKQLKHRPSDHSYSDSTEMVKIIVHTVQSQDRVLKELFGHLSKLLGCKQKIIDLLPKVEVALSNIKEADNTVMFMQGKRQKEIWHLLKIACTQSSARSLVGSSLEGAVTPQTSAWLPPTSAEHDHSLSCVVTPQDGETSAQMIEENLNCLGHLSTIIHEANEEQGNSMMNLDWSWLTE
The experiment is described as follows: Increase in IKKalpha activity in TNF-alpha-stimulated human CL1-0 cells by Western blot. Type of experiment: cell-based. The essentials: as §1

For experiment [9], the system named is CL1-0. The experiment is described as follows: Decrease in RelA protein level in TNF-alpha-stimulated human CL1-0 cells by Western blot. The format is functional, cell-based. The procedure, abridged: (§3)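 CL1-0 cells serum-starved overnight, pretreated with various drug concentrations, then stimulated with TNF-α for 4 h. Lysates (50 µg) resolved by 10% SDS-PAGE, blotted, probed with specific antibodies in TBS pH 7.5/0.05% Tween 20/5% milk, HRP secondaries, chemiluminescent film detection; a representative blot shown.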

The test system of experiment [10] is A549. The experiment is described as follows: Decrease in NF-kappaB1 binding affinity to NF-kappaB response element on COX2 promoter in human A549 cells by chromatin immunoprecipitation assay. Type of experiment: functional, cell-based. The essentials: (§4)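 A549 cells, untreated or treated with drug plus TNF-α for 4 h, cross-linked with 1% formaldehyde (quenched with 0.125 M glycine), lysed, sonicated 12 W for 45 s, immunoprecipitated overnight at 4 °C with anti-RelA, anti-p50 or anti-RelB, collected on protein A/G beads. Cross-links reversed at 65 °C overnight; COX-2 promoter (nt -359 to +106) PCR-amplified 35 cycles, 2% agarose gel, input chromatin as control.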

The subject of experiment [11] is CL1-0. The experiment is described as follows: Decrease in COX2 protein level in TNF-alpha-stimulated human CL1-0 cells by Western blot. Type of experiment: functional, cell-based. The essentials:
as §3

Experiment [12] deals with CL1-0. The experiment is described as follows: Decrease in IkappaB protein level in TNF-alpha-stimulated human CL1-0 cells by Western blot. Type of experiment: functional, cell-based. The procedure, abridged:
as §3

Experiment [13] deals with A549. The experiment is described as follows: Decrease in RelA binding affinity to NF-kappaB response element on COX2 promoter in human A549 cells by chromatin immunoprecipitation assay. The format is functional, cell-based. The procedure, abridged:
as §4

Experiment [14] can be described thus: Cell cycle arrest in human CL1-0 cells assessed as accumulation at G0/G1 phase after 2 hrs by flow cytometry. Type of experiment: functional, cell-based. The essentials: as §2

RAC-alpha serine/threonine-protein kinase (Homo sapiens), sequence (P31749 whole entry): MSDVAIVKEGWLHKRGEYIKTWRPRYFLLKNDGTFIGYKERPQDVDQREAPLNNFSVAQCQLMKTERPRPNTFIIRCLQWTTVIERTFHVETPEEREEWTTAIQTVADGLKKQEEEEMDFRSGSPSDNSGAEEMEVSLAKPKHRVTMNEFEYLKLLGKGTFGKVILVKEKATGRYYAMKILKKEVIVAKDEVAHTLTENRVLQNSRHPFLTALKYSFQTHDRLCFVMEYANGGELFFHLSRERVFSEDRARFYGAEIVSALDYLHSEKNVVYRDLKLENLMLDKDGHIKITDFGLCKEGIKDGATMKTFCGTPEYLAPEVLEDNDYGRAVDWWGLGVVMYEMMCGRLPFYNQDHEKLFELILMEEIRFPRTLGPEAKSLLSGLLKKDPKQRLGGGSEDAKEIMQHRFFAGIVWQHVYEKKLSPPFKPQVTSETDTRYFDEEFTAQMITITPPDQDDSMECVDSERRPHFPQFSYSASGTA

`COc1ccc2c(CN3CCC(CO)CC3)cc3cc4c(cc3c2c1)OCO4`: the result (in experiment [1]; with CL1-0 [3]; in experiment [8]; in the experiment on CL1-0 [9]; in the experiment on A549 [10]; in the experiment with CL1-0 [11]) was Active. The outcome in the experiment on CL1-0 [12] and in the experiment on A549 [13] was Active. The Activity in [2] is 25.4%; in [4], 43.8%; in [5], “tde”; in experiment [6] it was 33.6%; in experiment [7] it was 52.5%; in experiment [14], 53.7%.
